Sampled rows, rich in hits. Any-hit rate of the full collection: about 1.8%.
Scp1 inh = Scp-1 phosphatase inhibitors, primary screen, biochemical, colorimetric, uHTS | Carboxy-terminal domain RNA polymerase II polypeptide A small phosphatase 1 (Homo … | Recombinant Scp1, phosphopeptide, malachite green phosphate absorbance | inhibition, % at 20 µM | actives 0.88% (n = 340,000) | AID 493091, 2011;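 active = inhibition above about 50% at 20 µM, limit read from the data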;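 note: plate controls were DMSO wells with enzyme for no effect and wells lacking enzyme for full effect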
Target sequence (Q9GZU7 76-261 limits assumed): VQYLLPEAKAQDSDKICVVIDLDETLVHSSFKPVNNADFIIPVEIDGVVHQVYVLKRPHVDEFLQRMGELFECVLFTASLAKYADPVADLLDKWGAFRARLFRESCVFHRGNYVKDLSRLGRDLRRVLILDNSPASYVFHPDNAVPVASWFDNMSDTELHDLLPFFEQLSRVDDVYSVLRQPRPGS
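Material – SCP-1 phosphatase catalytic domain, residues 76-261 · Buffer or medium – Acidic Tris acetate buffer with magnesium and detergent · Also added – Phospho 17-mer peptide substrate · Compound – single 20 µM dose, 1% DMSO · Times – 45 min room-temperature reaction, 5 min colour, 30 min stabiliser · Technique – Phosphate-binding colour reagent, absorbance read at 630 nm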
LMPTP block = LMPTP phosphatase inhibitors, primary screen, biochemical, fluorescence intensity, uHTS; actives 0.22% (n = 360,000); inhibition, % at 20 µM; recombinant LMPTP-A, OMFP fluorogenic substrate;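 active = compounds that cut the enzyme signal by at least half of the control window in the single-dose screen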;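 note: plate controls were DMSO wells with enzyme plus substrate for no effect and substrate without enzyme for full effect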
Target sequence (P24666 whole entry, looked up): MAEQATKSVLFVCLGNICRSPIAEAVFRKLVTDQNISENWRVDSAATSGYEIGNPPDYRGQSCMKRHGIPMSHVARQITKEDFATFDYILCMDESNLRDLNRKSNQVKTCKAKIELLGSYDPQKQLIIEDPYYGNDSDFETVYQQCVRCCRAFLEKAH
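test system = LMPTP-A | amount = 0.625 nM LMPTP-A final | reagent = fluorogenic phosphatase substrate OMFP at 400 µM final | incubation = 50 min at room temperature | benchmarks = no-enzyme low control, uninhibited high control | medium = Bis-Tris pH 6.0, DTT, detergent | signal = fluorescence intensity of OMFP turnover product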
HKDC1 inh = HKDC1 hexokinase inhibitors, primary screen, biochemical, fluorescence, uHTS | actives 0.16% (n = 340,000) | AID 493160, 2011 | inhibition, % at 20 µM | recombinant HKDC1, G6PDH/diaphorase resazurin coupled fluorescence;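 active = inhibition above about 35% when tested at 20 µM, limit read from the data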;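 note: plate controls were DMSO wells with enzyme for no effect and DMSO wells lacking enzyme for full effect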
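Incubation: 90 min at room temperature in dark / Material: recombinant HKDC1 (HK5) hexokinase enzyme, produced in-house / Quantity: enzyme 5 µg/mL final / Compound: one dose of 20 µM, 1% DMSO / Reagent: glucose and ATP substrates / Buffer or medium: Tris pH 8.0 buffer with MgCl2, Tween-20, BSA, BME / Technique: resorufin fluorescence at 613 nm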
SUMO1-SIM PPI = modulators of SUMO1 protein-protein interactions, primary screen, biochemical, uHTS. AID 602429, 2012. inhibition, % at 20 µM. actives 0.33% (n = 360,000). SUMO1 binding to a labelled peptide, TR-FRET, 1 h. Small ubiquitin-related modifier 1 (Homo sapiens), P63165; in the data active = inhibition above about 37%
Target sequence (P63165 whole entry, looked up): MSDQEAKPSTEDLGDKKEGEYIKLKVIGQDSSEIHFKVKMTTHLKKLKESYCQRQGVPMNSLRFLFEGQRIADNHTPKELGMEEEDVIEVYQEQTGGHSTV
DNMT1 inh = human DNMT1 methyltransferase inhibitors, primary screen, biochemical, molecular beacon, fluorescence, HinP1I cleavage, uHTS; actives 0.83% (n = 360,000); DNA (cytosine-5)-methyltransferase 1 (Homo sapiens), P26358; AID 588458, 2011; inhibition (reported as % activation of signal), % at 10 µM; in the data active = inhibition above about 50%
STEP inh = STEP phosphatase inhibitors, primary screen, biochemical, fluorescence intensity, uHTS. actives 0.25% (n = 360,000). recombinant STEP, OMFP fluorogenic substrate. Tyrosine-protein phosphatase non-receptor type 5 (Homo sapiens), P54829. AID 588621, 2011. inhibition, % at 20 µM;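 active = inhibition at 20 µM, scaled per plate between control wells, above about 37%, limit read from the data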;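 note: 0% = DMSO with enzyme and substrate and 100% = substrate only without enzyme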
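Test system: STEP tyrosine phosphatase / Reagent: OMFP at 25 µM / Doses: 20 µM, 1% DMSO / Read-out: percent inhibition scaled to no-enzyme and uninhibited-enzyme controls, plate-pattern corrected / Detection: FITC-channel fluorescence of OMFP product / Medium: Bis-Tris buffer pH 6.0, 2.5 mM DTT, 0.005% Tween 20 / Schedule: 20 min at room temperature, dark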
An asterisk follows results filed as active; . = no result shown.

SMILES | Scp1 inh | LMPTP block | HKDC1 inh | SUMO1-SIM PPI | DNMT1 inh | STEP inh
CCOc1cccc(-c2c(C(=O)N/N=C/c3ccsc3)nnn2-c2nonc2N)c1 | -4.0 | 1.6 | -1.5 | -13.5 | -4.5 | 0.5
c1ccc(CNc2ncnc3ccccc23)cc1 | -5.2 | 13.4 | 8.9 | -3.7 | -1.0 | -1.9
O=C(O)c1c[nH]c2ccc(S(=O)(=O)N3CCN(c4ccc(F)cc4)CC3)cc2c1=O | 17.1 | 58.8* | -5.2 | 3.9 | 9.1 | 75.8*
O=C(Nc1ccccn1)c1ccc(Br)s1 | -8.1 | 0.4 | -2.9 | -0.7 | 0.3 | 1.4
Fc1ccccc1-c1nc(NCCCN2CCOCC2)c2ccccc2n1 | -2.6 | 50.6* | -7.2 | 0.2 | 1.3 | -3.9
O=C(c1ccc2ncsc2c1)N1CCCCC1 | -4.6 | -0.4 | -1.5 | -4.1 | 2.2 | 4.0
O=[N+]([O-])c1ccc(S(=O)(=O)Nc2ccc(S(=O)(=O)N3CCCC3)cc2)cc1 | -6.4 | -0.1 | 3.9 | -25.7 | 0.3 | 3.8
CCCc1n(CC(O)COCc2ccccc2)c2ccccc2[n+]1C (stereo not drawn) | 20.7 | 1.4 | -7.2 | -0.9 | 3.4 | -2.7
CC(C)(C)c1ccc(CS(=O)(=O)CC(O)CN2CCCC2=O)cc1 (stereo not drawn) | 0.8 | -1.5 | -6.3 | -1.9 | 1.4 | 2.3
Cc1ccccc1NC(=O)CSc1nnc(-c2ccco2)c(-c2ccco2)n1 | 68.2* | 28.9 | 14.8 | 26.9 | 105.6* | 6.0
Oc1ccc(/C=N/N=C/c2ccc(O)c(O)c2)cc1O | -12.1 | -0.1 | 2.1 | -13.3 | 17.4 | 1.0
COCc1cc(=O)c2ccccc2o1 | -1.9 | -0.6 | -4.2 | -2.0 | 1.1 | 2.2
Cc1csc(C(=O)O)c1-n1cccc1 | 39.1 | -0.3 | 3.5 | 0.7 | 45.0 | 3.7
Cc1c(CC(=O)N[C@@H](CCCNC(N)=O)C(=O)O)c(=O)oc2cc3oc4c(c3cc12)CCCC4 | . | -0.8 | . | 2.5 | 0.0 | 1.4
CN1OC[C@@H]2CN(C(=O)CCc3ccccc3)[C@H](c3ccc(N4CCCCC4)cc3)C[C@@H]21 | . | 0.6 | . | 4.9 | 4.4 | -4.8
COC(=O)c1cccc(Nc2nc(-c3ccncc3)nc3ccccc23)c1 | -1.6 | 6.0 | -1.6 | 60.6* | -6.3 | 13.1
COc1ccccc1CNc1nc(Nc2cccc(-c3cnco3)c2)c2sccc2n1 | . | 51.0* | . | 0.9 | -32.0 | 2.8
Cc1ccsc1C=Nc1ccc(O)cc1 | -7.3 | 33.5 | 23.7 | 67.9* | 89.4* | 22.6
Cc1ccc(-c2nc(NCCN3CCOCC3)c3ccccc3n2)cc1 | -8.0 | 49.8* | -14.3 | 3.3 | 0.4 | -2.2
C#CCOc1nc(Nc2cccc([N+](=O)[O-])c2)nc(OCC#C)n1 | -4.7 | 0.7 | 13.6 | 46.1* | 0.4 | -2.1
O=C(O)c1ccccc1C(=O)NCC(O)COCC1CC=CCC1 (stereo not drawn) | -4.0 | -1.1 | -1.6 | -1.9 | 8.1 | 1.1
CCC(CN(C)C)Oc1cc(NCc2ccccc2)c2ncn(C(C)C)c2c1 (stereo not drawn) | 1.6 | 4.9 | 20.6 | 4.5 | 60.6* | -1.9
Oc1cccc(/C=N/NC(=S)Nc2cccnc2)c1O | -4.9 | 2.8 | -0.8 | -2.4 | -7.8 | -3.6
COCCNc1nc(NCc2cnc(C)cn2)c2sccc2n1 | . | 53.2* | . | -7.8 | -2.4 | 2.1
COc1ccc(-c2cc(C(=O)N(C)CC(=O)Nc3cccc(F)c3)c3ccccc3n2)cc1OC | . | 1.2 | . | -0.3 | -0.2 | 4.5
C=C(C)C(=O)Nc1ccc2c(c1)OCCOCCOCCO2 | 96.9* | 0.9 | -4.4 | 57.4* | 89.5* | 63.5*
CC(C)OCCCNc1nc(-c2ccccc2)nc2ccccc12 | -1.2 | 55.7* | -1.1 | 4.9 | 6.5 | 3.2

Assay outcomes (PubChem BioAssay)
